Reference: paper PMC4476059 (Cell, 2015)

Experiments:
Assay type in all cases: cell-based
[1] = biological target: T1, full-length wild-type LPA1 (Homo sapiens, UniProt Q92633); assay: Ca2+ mobilization assay in B103 cells expressing full-length wild-type LPA1; settings: read-out: EC50, Ca2+ mobilization assay; B103 cells heterologously expressing full-length wild-type LPA1; normalized to 3 μM 1-oleoyl-LPA (Figure 6D)
[2] = biological target: T1, full-length wild-type LPA1; assay: cAMP assay; settings: read-out: EC50, cAMP assay; B103 cells expressing full-length wild-type LPA1; 10 μM forskolin; n=2 (Figure 6D)
[3] = biological target: T2, LPA1 (Homo sapiens, UniProt Q92633); assay: F-actin stress fiber formation assay in B103 cells expressing LPA1; settings: 15 min treatment
How it was run: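 Rat neuroblastoma B103 cells stably expressing HA-tagged full-length human LPA1 (G418 selection, FACS-sorted for high anti-HA signal), starved overnight in FreeStyle 293 medium, then exposed to ligands for 15 min at 37°C. Cells were fixed with 2% paraformaldehyde, washed with 0.3% Triton X-100 in PBS, stained with 1 μg/mL rhodamine-phalloidin for 30 min at room temperature, and imaged by confocal microscopy.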

[4] = biological target: T2, LPA1; assay: Neurite retraction assay in B103 cells expressing LPA1; settings: stable cell line expressing LPA1, 15 min treatment
How it was run: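 B103 rat neuroblastoma stable line carrying HA-tagged full-length human LPA1 (G418-selected, sorted for high anti-HA staining), serum-starved overnight in FreeStyle 293 medium. Cells were given ligands for 15 min at 37°C, washed, and fixed in 2% paraformaldehyde. Under the microscope, round cells lacking neurite extensions were counted and expressed as a percentage of observed cells.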

T1 sequence (Q92633 whole entry): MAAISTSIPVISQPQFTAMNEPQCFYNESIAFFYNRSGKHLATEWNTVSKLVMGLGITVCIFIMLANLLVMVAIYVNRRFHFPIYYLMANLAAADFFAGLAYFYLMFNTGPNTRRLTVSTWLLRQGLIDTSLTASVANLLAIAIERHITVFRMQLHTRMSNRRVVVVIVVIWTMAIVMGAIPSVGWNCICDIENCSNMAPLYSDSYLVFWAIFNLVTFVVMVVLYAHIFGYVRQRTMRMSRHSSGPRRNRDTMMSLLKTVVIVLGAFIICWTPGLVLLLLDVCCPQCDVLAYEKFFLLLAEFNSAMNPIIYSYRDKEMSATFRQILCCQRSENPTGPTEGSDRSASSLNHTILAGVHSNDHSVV
T2 sequence (Q92633 whole entry): as above

Row | EC50 [1] [nM] | EC50 [2] [nM] | SMILES | F-actin stress fiber formation [3] | Neurite retraction (cell morphology change mediated by LPA1) [4]
1 | 1120 ± 1480 |  | CCCCC/C=C\C/C=C\C/C=C\C/C=C\CCCC(=O)OC[C@@H](O)COP(=O)(O)O [1-ALPA, 1-arachidonoyl-LPA] |  | 
2 | 146 ± 74 | 0.345 ± 0.202 | CCCCCCCC/C=C\CCCCCCCC(=O)OCC(O)COP(=O)(O)O (centres unmarked) [LPA 18:1 sn1, 1-oleoyl-LPA] |  | 
3 |  |  | CCCCC/C=C\C/C=C\C/C=C\C/C=C\CCCC(=O)NCCOP(=O)(O)O [pAEA] | activated | robust activation
